# Experimental data of several laboratories.
# Each line is one published result; the experiments were not run side by side.
# Target: Cyclin-dependent kinase-like 1 (CDKL1, Homo sapiens, UniProt Q00532)
SMILES,assay,setting,measurement,result
Cn1c2c(Cl)c(Cl)ccc2c2cc(N)[nH]c(=O)c21,"thermal stability, DSF",10 µM,ΔTm,0.3 °C
CN1CC(Oc2cnc(C#N)cc2-c2ccn3nc(NC(=O)C4CC4)cc3c2)C1,"enzyme activity, inhibitor",1 µM,inhibition,5%
Nc1ncnc2occ(-c3ccc(NC(=O)Nc4cc(C(F)(F)F)ccc4F)cc3)c12,cell-free assay,20 µM,remaining signal,0.55%
Cc1ccc(C(=O)Nc2ccc(CN3CCN(C)CC3)c(C(F)(F)F)c2)cc1C#Cc1cnc2cccnn12,enzyme activity,23.5 nM,remaining activity,85%
CO[C@@H](C)c1c(Nc2ccc([C@@H](N(C)C(=O)C3CCS(=O)(=O)CC3)C(F)(F)F)cc2)cnc2cc(Cl)nn12,"cell-free assay, competition with immobilised ligand",1 µM,remaining binding,74%
COc1cc(Cl)c(C(=O)N[C@@H](CN[C@H]2CC[C@@H](N)CC2)Cc2ccc(C#N)cc2)cc1-c1ccc(CN[C@H](C)c2ccc(C)cc2)o1,"enzyme activity, inhibitor",1 µM,remaining activity,101%
NS(=O)(=O)c1cc(NC(=O)C2(c3ccccc3Cl)CC2)ccc1Oc1cccc(Cl)c1,"binding, competition with immobilised ligand",1 µM,remaining binding,99%
CCC1(CC)NC(=O)c2c(c3ccc(Cl)c(Cl)c3n2C)C1C#N (centres unmarked),"thermal stability, DSF",10 µM,ΔTm,0 °C
